Measurements gathered from unrelated publications.
Protocols differ between the studies behind these lines.
Target: Cyclin-G-associated kinase (GAK, Homo sapiens, UniProt O14976)
Sequence (O14976 1-1311, as in one of the studies): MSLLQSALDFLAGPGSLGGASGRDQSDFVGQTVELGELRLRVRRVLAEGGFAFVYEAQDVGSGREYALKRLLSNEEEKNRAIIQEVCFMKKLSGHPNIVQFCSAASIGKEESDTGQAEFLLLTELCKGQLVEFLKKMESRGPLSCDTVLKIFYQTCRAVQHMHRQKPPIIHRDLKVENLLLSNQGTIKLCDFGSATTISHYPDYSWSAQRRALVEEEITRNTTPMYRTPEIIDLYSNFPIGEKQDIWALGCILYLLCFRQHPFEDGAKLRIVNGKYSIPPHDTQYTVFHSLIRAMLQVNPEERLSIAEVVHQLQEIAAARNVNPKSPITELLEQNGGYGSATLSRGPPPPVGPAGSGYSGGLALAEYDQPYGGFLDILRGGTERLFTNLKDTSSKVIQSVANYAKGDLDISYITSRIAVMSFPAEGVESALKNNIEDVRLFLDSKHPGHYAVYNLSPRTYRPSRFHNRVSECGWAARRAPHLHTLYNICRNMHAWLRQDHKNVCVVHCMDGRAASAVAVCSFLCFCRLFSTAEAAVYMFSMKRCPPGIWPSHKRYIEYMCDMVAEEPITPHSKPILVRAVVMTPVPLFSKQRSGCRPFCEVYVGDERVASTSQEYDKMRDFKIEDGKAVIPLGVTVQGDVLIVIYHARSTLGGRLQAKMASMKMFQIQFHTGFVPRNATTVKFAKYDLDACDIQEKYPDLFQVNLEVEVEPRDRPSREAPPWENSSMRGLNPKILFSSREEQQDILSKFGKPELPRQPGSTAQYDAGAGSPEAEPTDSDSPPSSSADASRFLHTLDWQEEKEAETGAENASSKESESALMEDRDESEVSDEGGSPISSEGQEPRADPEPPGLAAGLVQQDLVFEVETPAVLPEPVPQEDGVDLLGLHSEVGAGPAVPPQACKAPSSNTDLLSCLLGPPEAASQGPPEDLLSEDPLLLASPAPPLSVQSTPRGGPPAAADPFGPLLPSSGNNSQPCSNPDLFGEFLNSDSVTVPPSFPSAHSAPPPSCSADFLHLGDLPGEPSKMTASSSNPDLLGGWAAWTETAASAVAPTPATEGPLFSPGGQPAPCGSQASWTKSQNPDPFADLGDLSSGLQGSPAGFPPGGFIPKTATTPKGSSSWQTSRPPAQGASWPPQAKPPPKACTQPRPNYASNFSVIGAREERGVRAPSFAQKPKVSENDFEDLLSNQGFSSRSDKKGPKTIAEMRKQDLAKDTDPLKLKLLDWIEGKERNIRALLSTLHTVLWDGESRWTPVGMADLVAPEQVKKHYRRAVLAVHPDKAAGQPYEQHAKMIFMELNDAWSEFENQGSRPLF

| Compound | observed | mode | method | tested at | endpoint | result |
| --- | --- | --- | --- | --- | --- | --- |
| Cc1ccc(NC(=O)c2ccnc(C(F)(F)F)c2)cc1-c1cc(OCCO)nc(N2CCOCC2)c1 | binding |  | competition with immobilised ligand | 1 µM | remaining binding | 95% |
| C#Cc1cc(-c2cc(Nc3nc(N[C@@H](C)c4ccc(F)cn4)ncc3Cl)n[nH]2)ccc1C=O | enzyme activity | inhibitor |  | 0.2 µM | inhibition | 18.7% |
| CC(C)S(=O)(=O)c1ccc2nccc(Nc3ccc4sc(C5CCCC5)nc4c3)c2c1 | enzyme activity | inhibitor |  | 1 µM | activity vs control | 101% |
| C=CC(=O)N1CCC([C@@H]2CCNc3c(C(N)=O)c(-c4ccc(Oc5ccccc5)cc4)nn32)CC1 | enzyme activity | inhibitor |  | 1 µM | inhibition | 20% |
| CCCCC(=O)Nc1ccc(-c2ccc3ncn(CCC)c(=O)c3c2)cn1 | binding |  | competition with immobilised ligand | 0.5 µM | remaining binding | 100% |
| CN1CCN(C(=O)c2ccc(NC(=O)Nc3ccc(N(C)c4ccnc(Nc5ccc(CS(C)(=O)=O)cc5)n4)cc3)cc2)CC1 | binding |  | competition with immobilised ligand | 1 µM | remaining binding | 18% |
| Cc1cc(O)c(-c2ccc([C@@H](C)CN(C)C)cc2)c2c1[nH]c(=O)c1sccc12 | enzyme activity | inhibitor |  | 0.1 µM | inhibition | 0.133% |
| C1=C/COCc2cc(ccc2OCCN2CCCC2)Nc2nccc(n2)-c2cccc(c2)COC/1 | binding |  |  | 0.1 µM | remaining binding | 31% |
| CO[C@@H]1[C@H](N(C)C(=O)c2ccccc2)C[C@H]2O[C@]1(C)n1c3ccccc3c3c4c(c5c6ccccc6n2c5c31)C(=O)NC4 | enzyme activity | inhibitor |  | 1 µM | inhibition | 74% |
